Assay results published in ChEMBL document CHEMBL1123977, “Synthesis, receptor binding, and tissue distribution of (17 alpha,20E)- and (17 alpha,20Z)-21-[125I]iodo-19-norpregna-1,3,5(10), 20-tetraene-3,17-diol ” (1988).
Several values for one entry are separate records, joined by “and”; a condition that tells them apart may be missing. Identical values can stand only once.

What was measured:
[1] = tested on: Rattus norvegicus; experiment: Mean uptake in uterus 5 hr after intravenous injection of 3 microCi (111 kBq); format: functional
In short: (§1)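 Immature female Fischer rats (24 days old, 55-60 g), food and water free. 3 μCi (111 kBq) HPLC-purified 125I-labeled steroid given iv via lateral tail vein in 200 μL saline containing 9% ethanol and 1% Tween 80; receptor-saturation group co-injected with 60 μg unlabeled estradiol. Sacrificed at set times; uterus washed with 0.154 M KCl, blotted, weighed, gamma counted against injected reference; expressed as PDK (% dose × kg/g), mean of three rats.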

[2] = tested on: Rattus norvegicus; experiment: In vivo deiodination in 2 hour after administration of compound; format: functional
In short: (§2)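 In immature female Fischer rats given 3 μCi (111 kBq) of 125I-steroid iv, deiodination was estimated from thyroid PDK at 1, 2 or 5 h, or at 2 h with 60 μg co-injected estradiol. Thyroid uptake after [125I]NaI injection at the same time interval was taken as 100%.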

[3] = tested on: Rattus norvegicus; experiment: Mean uptake in kidneys 2 hr after intravenous injection of 3 microCi (111 kBq) in presence of 60 ug coinjected estradiol; format: functional, Kidney
In short: (§3)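 Immature female Fischer rats (24 days old, 55-60 g) had free access to food and water. They were warmed under an infrared lamp, then given 200 μL HPLC-purified 125I-labeled steroid (3 μCi, 111 kBq) in saline with 9% ethanol and 1% Tween 80 via the lateral tail vein. Where stated, 60 μg unlabeled estradiol was co-injected. Rats were killed at 1, 2 or 5 h. Tissues were KCl-washed, blotted, weighed and gamma-counted against a reference of the injectate. Results are PDK (% dose × kg/g), mean and SD of three rats.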

[4] = tested on: Rattus norvegicus; experiment: Mean uptake in uterus 2 hr after intravenous injection of 3 microCi (111 kBq); format: functional; in short: as §1
[5] = tested on: Rattus norvegicus; experiment: Mean uptake in blood 5 hr after intravenous injection of 3 microCi (111 kBq); format: functional; in short: as §3
[6] = tested on: Rattus norvegicus; experiment: Mean uptake in liver 2 hr after intravenous injection of 3 microCi (111 kBq) in presence of 60 ug coinjected estradiol; format: functional; in short: as §3
[7] = tested on: Rattus norvegicus; experiment: Mean uptake in liver 5 hr after intravenous injection of 3 microCi (111 kBq); format: functional; in short: as §3
[8] = tested on: Rattus norvegicus; experiment: Mean uptake in spleen 2 hr after intravenous injection of 3 microCi (111 kBq) in presence of 60 ug coinjected estradiol; format: functional; in short: as §3
[9] = tested on: Rattus norvegicus; experiment: Mean uptake in thyroid 2 hr after intravenous injection of 3 microCi (111 kBq) in presence of 60 ug coinjected estradiol; format: functional, Thyroid gland; in short: as §3
[10] = tested on: Rattus norvegicus; experiment: Mean uptake in thyroid 1 hr after intravenous injection of 3 microCi (111 kBq) of the compound; format: functional, Thyroid gland; in short: as §3
[11] = tested on: Rattus norvegicus; experiment: Mean uptake in adrenals 5 hr after intravenous injection of 3 microCi (111 kBq); format: functional, Adrenal gland; in short: as §3
[12] = tested on: Rattus norvegicus; experiment: Mean uptake in adrenals 1 hr after intravenous injection of 3 microCi (111 kBq) of the compound; format: functional, Adrenal gland; in short: as §3
[13] = tested on: Rattus norvegicus; experiment: Mean uptake in muscle 1 hr after intravenous injection of 3 microCi (111 kBq) of the compound; format: functional, Muscle tissue; in short: as §3
[14] = tested on: Rattus norvegicus; experiment: Mean uptake in blood 2 hr after intravenous injection of 3 microCi (111 kBq); format: functional; in short: as §3
[15] = tested on: Rattus norvegicus; experiment: Mean uptake in blood 2 hr after intravenous injection of 3 microCi (111 kBq) in presence of 60 ug coinjected estradiol; format: functional; in short: as §3
[16] = tested on: Rattus norvegicus; experiment: Mean uptake in brain 2 hr after intravenous injection of 3 uM Ci (111 kBq) in presence of 60 ug coinjected estradiol; format: functional; in short: as §3
[17] = tested on: Rattus norvegicus; experiment: Mean uptake in ovaries 5 hr after intravenous injection of 3 microCi (111 kBq); format: functional, Female gonad; in short: as §3
[18] = tested on: Rattus norvegicus; experiment: Mean uptake in ovaries 2 hr after intravenous injection of 3 microCi (111 kBq) in presence of 60 ug coinjected estradiol; format: functional, Female gonad; in short: as §3
[19] = tested on: Rattus norvegicus; experiment: In vivo deiodination in 2 hour after administration of compound in presence of 60 microg of estradiol; format: functional; in short: as §2
[20] = tested on: Rattus norvegicus; experiment: Mean uptake in brain 1 hr after intravenous injection of 3 microCi (111 kBq) of the compound; format: functional; in short: as §3
[21] = tested on: Rattus norvegicus; experiment: Mean uptake in adrenals 2 hr after intravenous injection of 3 microCi (111 kBq); format: functional, Adrenal gland; in short: as §3
[22] = tested on: Rattus norvegicus; experiment: Mean uptake in ovaries 2 hr after intravenous injection of 3 microCi (111 kBq); format: functional, Female gonad; in short: as §3
[23] = tested on: Rattus norvegicus; experiment: Mean uptake in brain 2 hr after intravenous injection of 3 microCi (111 kBq); format: functional; in short: as §3
[24] = tested on: Rattus norvegicus; experiment: Mean uptake in kidneys 5 hr after intravenous injection of 3 microCi (111 kBq); format: functional; in short: as §3
[25] = tested on: Rattus norvegicus; experiment: In vivo deiodination in 1 hour after administration of compound; format: functional; in short: as §2
[26] = tested on: Rattus norvegicus; experiment: Mean uptake in muscles 5 hr after intravenous injection of 3 microCi (111 kBq); format: functional, Muscle tissue; in short: as §3
[27] = tested on: Rattus norvegicus; experiment: Mean uptake in lungs 1 hr after intravenous injection of 3 microCi (111 kBq) of the compound; format: functional; in short: as §3
[28] = tested on: Rattus norvegicus; experiment: In vivo deiodination in 5 hr after administration of compound; format: functional; in short: as §2
[29] = tested on: Rattus norvegicus; experiment: Mean uptake in ovaries 1 hr after intravenous injection of 3 microCi (111 kBq) of the compound; format: functional, Female gonad; in short: as §3
[30] = organism: Rattus norvegicus; experiment: Effect of Co-injection with estradiol on the uterus to blood ratio (Co-injected with 60 microg of estradiol (E2)); format: functional
In short: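 Immature female Fischer rats (24 days, 55-60 g) received 3 μCi (111 kBq) 125I-labelled steroid iv via the lateral tail vein, in 200 μL 9% ethanol-saline with 1% Tween 80, co-injected with 60 μg unlabelled estradiol. Killed at 2 h. Uterus and blood were KCl-washed and gamma-counted as PDK. Ratio is the mean of three rats; % change is versus tracer-only animals.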

[31] = tested on: Rattus norvegicus; experiment: Mean uptake in blood after intravenous injection of 3 microCi (111 kBq) of the compound; format: functional; in short: as §3
[32] = tested on: Rattus norvegicus; experiment: Mean uptake in adrenals 2 hr after intravenous injection of 3 uM Ci (111 kBq) in presence of 60 ug coinjected estradiol; format: functional, Adrenal gland; in short: as §3
[33] = tested on: Rattus norvegicus; experiment: Mean uptake in liver 2 hr after intravenous injection of 3 microCi (111 kBq); format: functional; in short: as §3
[34] = tested on: Rattus norvegicus; experiment: Mean uptake in thyroid 2 hr after intravenous injection of 3 microCi (111 kBq); format: functional, Thyroid gland; in short: as §3
[35] = tested on: Rattus norvegicus; experiment: Mean uptake in spleen 5 hr after intravenous injection of 3 microCi (111 kBq); format: functional; in short: as §3
[36] = tested on: Rattus norvegicus; experiment: Mean uptake in kidneys 2 hr after intravenous injection of 3 microCi (111 kBq); format: functional; in short: as §3
[37] = tested on: Rattus norvegicus; experiment: Mean uptake in lungs 2 hr after intravenous injection of 3 microCi (111 kBq); format: functional; in short: as §3
[38] = tested on: Rattus norvegicus; experiment: Mean uptake in lungs 2 hr after intravenous injection of 3 uM Ci (111 kBq) in presence of 60 ug coinjected estradiol; format: functional; in short: as §3
[39] = tested on: Rattus norvegicus; experiment: Mean uptake in kidneys 1 hr after intravenous injection of 3 microCi (111 kBq) of the compound; format: functional; in short: as §3
[40] = tested on: Rattus norvegicus; experiment: Mean uptake in uterus 2 hr after intravenous injection of 3 uM Ci (111 kBq) in presence of 60 ug coinjected estradiol; format: functional; in short: as §1
[41] = tested on: Rattus norvegicus; experiment: Mean uptake in liver 1 hr after intravenous injection of 3 microCi (111 kBq) of the compound; format: functional; in short: as §3
[42] = tested on: Rattus norvegicus; experiment: Mean uptake in uterus 1 hr after intravenous injection of 3 microCi (111 kBq) of the compound; format: functional; in short: as §3
[43] = tested on: Rattus norvegicus; experiment: Mean uptake in spleen 1 hr after intravenous injection of 3 microCi (111 kBq) of the compound; format: functional; in short: as §3
[44] = tested on: Rattus norvegicus; experiment: Mean uptake in spleen 2 hr after intravenous injection of 3 microCi (111 kBq); format: functional; in short: as §3
[45] = tested on: Rattus norvegicus; experiment: Mean uptake in lungs 5 hr after intravenous injection of 3 microCi (111 kBq); format: functional; in short: as §3
[46] = tested on: Rattus norvegicus; experiment: Mean uptake in muscle 2 hr after intravenous injection of 3 microCi (111 kBq); format: functional, Muscle tissue; in short: as §3

SMILES: C[C@]12CC[C@@H]3c4ccc(O)cc4CC[C@H]3[C@@H]1CC[C@@]2(O)/C=C/[125I]
- PDK [1]: 11
- Deiodination [2]: 2.1%
- PDK [3]: 29
- PDK [4]: 35
- PDK [5]: 9
- PDK [6]: 106
- PDK [7]: 55
- PDK [8]: 11
- PDK [9]: 2300
- PDK [10]: 1331
- PDK [11]: 21
- PDK [12]: 175
- PDK [13]: 30
- PDK [14]: 10
- PDK [15]: 10
- PDK [16]: 14
- PDK [17]: 16
- PDK [18]: 39
- Deiodination [19]: 1.7%
- PDK [20]: 38
- PDK [21]: 72
- PDK [22]: 43
- PDK [23]: 12
- PDK [24]: 10
- Deiodination [25]: 2%
- PDK [26]: 4
- PDK [27]: 49
- Deiodination [28]: 4.4%
- PDK [29]: 108
- Change [30]: -41%
- Uterus to blood ratio [30]: 2.32
- PDK [31]: 17
- PDK [32]: 73
- PDK [33]: 92
- PDK [34]: 2870
- PDK [35]: 4
- PDK [36]: 27
- PDK [37]: 25
- PDK [38]: 28
- PDK [39]: 71
- PDK [40]: 22
- PDK [41]: 245
- PDK [42]: 92
- PDK [43]: 27
- PDK [44]: 10
- PDK [45]: 8
- PDK [46]: 11 and 13
